pIC50, pKd: −log10 of the molar value. In brackets after ≈: the same amount, converted by molar mass. Each block holds one molecule with its values, some of them ahead of it. Activity calls are given as the source filed them. No cut-off for these calls is given here. Square brackets hold non-standard residues; d marks the D form. Peptide text beside a SMILES is read from it. dPhe(4-Cl) = N[C@H](Cc1ccc(Cl)cc1)C(=O)O; d2Nal = N[C@H](Cc1ccc2ccccc2c1)C(=O)O; dCit = NC(=O)NCCC[C@@H](N)C(=O)O; d3Pal = N[C@H](Cc1cccnc1)C(=O)O
How the values were obtained:
[1] = target: T1, Gonadotropin-releasing hormone receptor (Homo sapiens, UniProt P30968); experiment: Antagonist activity at human GnRH receptor expressed in CHO-K1 cells assessed as inhibition of LHRH-induced response preincubated for 20 mins followed by LHRH addition and measured after 60 mins by TR-FRET assay; format: cell-based
T1 sequence (P30968 whole entry): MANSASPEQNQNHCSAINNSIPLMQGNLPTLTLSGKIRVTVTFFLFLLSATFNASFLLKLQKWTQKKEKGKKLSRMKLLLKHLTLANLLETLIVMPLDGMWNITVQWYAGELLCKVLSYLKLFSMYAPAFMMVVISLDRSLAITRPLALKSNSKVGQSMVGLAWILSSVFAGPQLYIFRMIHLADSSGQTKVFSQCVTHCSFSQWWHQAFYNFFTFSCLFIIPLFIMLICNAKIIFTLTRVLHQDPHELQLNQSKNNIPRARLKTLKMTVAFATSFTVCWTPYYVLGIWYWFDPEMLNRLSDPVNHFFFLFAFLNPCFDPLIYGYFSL

[2] = target: T2, Gonadotropin-releasing hormone receptor (Rattus norvegicus, UniProt P30969); experiment: Antagonist activity at rat GnRH receptor expressed in CHO-K1 cells assessed as inhibition of LHRH-induced response preincubated for 20 mins followed by LHRH addition and measured after 60 mins by TR-FRET assay; format: cell-based
T2 sequence (P30969 whole entry): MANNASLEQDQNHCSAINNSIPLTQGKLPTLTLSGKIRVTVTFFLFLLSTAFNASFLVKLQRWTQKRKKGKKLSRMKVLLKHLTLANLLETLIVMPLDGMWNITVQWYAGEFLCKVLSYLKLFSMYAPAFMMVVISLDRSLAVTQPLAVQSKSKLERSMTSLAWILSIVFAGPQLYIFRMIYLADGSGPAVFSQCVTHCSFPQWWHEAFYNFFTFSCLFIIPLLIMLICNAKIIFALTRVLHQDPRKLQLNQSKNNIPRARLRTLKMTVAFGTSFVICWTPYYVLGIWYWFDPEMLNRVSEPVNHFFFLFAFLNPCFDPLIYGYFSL
Method in brief: (§1)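 Frozen rat-receptor cells: thawed, seeded overnight in serum-containing Ham's F12, Accutase-harvested, resuspended in serum-free medium with IP1-d2, 1 h at 37 °C. 1.0 × 10^4 cells/well, 20 min compound preincubation at rt, then 1× EC80 LHRH or buserelin in HEPES stimulation buffer pH 7.4 for 60 min at 37 °C. Tb-anti-IP1 lysis (1:38), HTRF read 60 min later.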

[3] = Half life in Wistar rat at 0.5 mg/kg, iv by LC-MS/MS analysis; format: ADME, organism-based; conditions: in vivo
[4] = Intrinsic clearance in Han Wistar rat hepatocytes at 1 uM measured up to 90 mins by LC/MS/MS analysis; format: ADME, cell-based, Hepatocyte; conditions: for CLint scaled at 1 µM: Han Wistar, read-out: CLH (converted)
[5] = Clearance in Wistar rat at 0.5 mg/kg, iv by LC-MS/MS analysis; format: ADME, organism-based; conditions: in vivo; for clearance: Wistar
[6] = target: T1, Gonadotropin-releasing hormone receptor; experiment: Antagonist activity at human GnRH receptor expressed in CHO-K1 cells assessed as inhibition of buserelin-induced response preincubated for 20 mins followed by buserelin addition and measured after 60 mins by TR-FRET assay; format: cell-based
[7] = Oral bioavailability in Wistar rat at 2 mg/kg by LC-MS/MS analysis; format: ADME, organism-based; conditions: in vivo
[8] = test system: Rattus norvegicus; experiment: Suppression of ovariectomized-induced increase in plasma luteinizing hormone level in Wistar Han rat at 30 mg/kg, ip measured after 1 hr relative to control; format: functional
Method in brief: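 Ovariectomized rats given a single intraperitoneal injection at 30 mg/kg. Plasma LH measured 1 h later and compared with vehicle-treated animals.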

[9] = Aqueous solubility of compound at pH 6.5 incubated for 24 hrs under shaking condition by HPLC-MS/MS analysis; format: physicochemical; conditions: aqueous solution
Method in brief: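 Compound from 1 mM DMSO solution, pH 6.5 buffer added, shaken 24 h at rt. Filtered, dissolved compound quantified by HPLC-MS/MS.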

[10] = Lipophilicity, log D of the compound in pH 7.5 MeCN/H2O solution by reversed-phase HPLC analysis; format: physicochemical
Method in brief: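 Indirect reversed-phase HPLC at pH 7.5, calibrated with n-alkan-2-ones C3–C16. Compounds applied as 0.67 mM DMSO stocks in MeCN/H2O (1:1).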

[11] = target: Voltage-gated inwardly rectifying potassium channel KCNH2 (Homo sapiens, UniProt Q12809); experiment: Inhibition of human ERG expressed in HEK293 cells assessed as reduction in channel inward tail current by whole cell voltage clamp assay; format: cell-based
Chain of Voltage-gated inwardly rectifying potassium channel KCNH2 (Q12809 whole entry): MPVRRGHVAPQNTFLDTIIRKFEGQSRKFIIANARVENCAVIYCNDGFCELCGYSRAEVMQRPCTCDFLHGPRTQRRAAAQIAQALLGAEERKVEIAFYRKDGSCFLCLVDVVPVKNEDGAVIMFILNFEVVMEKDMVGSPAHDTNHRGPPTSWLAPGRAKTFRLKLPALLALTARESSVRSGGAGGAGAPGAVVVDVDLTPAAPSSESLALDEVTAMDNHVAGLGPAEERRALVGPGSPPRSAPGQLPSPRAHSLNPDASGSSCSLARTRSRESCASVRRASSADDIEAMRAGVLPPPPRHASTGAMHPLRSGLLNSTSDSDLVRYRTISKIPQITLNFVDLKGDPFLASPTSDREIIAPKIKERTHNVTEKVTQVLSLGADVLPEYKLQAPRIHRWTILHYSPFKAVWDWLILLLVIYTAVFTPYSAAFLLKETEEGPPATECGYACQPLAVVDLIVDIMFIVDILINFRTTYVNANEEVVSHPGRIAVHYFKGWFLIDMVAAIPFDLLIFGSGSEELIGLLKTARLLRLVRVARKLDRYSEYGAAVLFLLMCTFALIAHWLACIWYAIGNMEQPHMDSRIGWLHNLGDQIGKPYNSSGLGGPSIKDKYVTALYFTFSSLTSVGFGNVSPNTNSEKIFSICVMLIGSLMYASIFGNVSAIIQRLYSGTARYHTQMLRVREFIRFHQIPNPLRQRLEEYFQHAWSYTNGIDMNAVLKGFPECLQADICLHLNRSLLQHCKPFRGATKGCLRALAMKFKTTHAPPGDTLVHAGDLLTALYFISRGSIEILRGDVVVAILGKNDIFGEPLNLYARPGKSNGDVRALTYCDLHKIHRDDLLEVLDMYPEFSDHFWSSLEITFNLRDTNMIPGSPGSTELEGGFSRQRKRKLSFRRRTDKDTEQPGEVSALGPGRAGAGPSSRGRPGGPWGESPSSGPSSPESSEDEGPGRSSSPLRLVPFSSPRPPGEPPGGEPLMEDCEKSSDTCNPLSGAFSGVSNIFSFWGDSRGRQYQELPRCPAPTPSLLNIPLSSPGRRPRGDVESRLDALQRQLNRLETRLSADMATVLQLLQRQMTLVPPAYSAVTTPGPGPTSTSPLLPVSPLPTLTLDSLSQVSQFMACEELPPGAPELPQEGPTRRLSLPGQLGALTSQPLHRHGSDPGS

[12] = test system: Rattus norvegicus; experiment: Suppression of ovariectomized-induced increase in plasma luteinizing hormone level in po dosed Wistar Han rat measured up to 24 hrs; format: functional; conditions: time hrs <=24
Method in brief: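 Ovariectomized rats given single oral doses, range 1 to 30 mg/kg. Plasma LH followed over time, with cetrorelix at 0.1 mg/kg sc as reference. ED50 calculated from the dose-response.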

[13] = target: T2, Gonadotropin-releasing hormone receptor; experiment: Antagonist activity at rat GnRH receptor expressed in CHO-K1 cells assessed as inhibition of buserelin-induced response preincubated for 20 mins followed by buserelin addition and measured after 60 mins by TR-FRET assay; format: cell-based; method in brief: as §1
[14] = target: T3, Gonadotropin-releasing hormone receptor (Homo sapiens) (UniProt P30968); experiment: Inhibition of Tag-lite green-labeled agonist binding to terbium fluorophore-labeled human N-terminal SNAP-tag GnRh receptor expressed in HEK293 cells assessed as dissociation rate constant by TR-FRET assay; format: cell-based; conditions: filed as antagonist
T3 sequence (whole entry): T1 sequence (P30968 whole entry)
Method in brief: (§2)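 Kinetic competition at rt: tracer at 10 nM final with compound, Tb-hGnRH-R cells injected in the reader. TR-FRET read at time zero and every 21 s. Baseline-subtracted traces fitted with the Motulsky–Mahan competitive kinetics model. At least two independent experiments, two replicates each.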

[15] = test system: Rattus norvegicus; experiment: Suppression of ovariectomized-induced increase in plasma luteinizing hormone level in Wistar Han rat at 0.1 mg/kg, sc measured up to 24 hrs; format: functional, organism-based; conditions: time hrs <=24
[16] = target: T3, Gonadotropin-releasing hormone receptor (Homo sapiens); experiment: Inhibition of Tag-lite green-labeled agonist binding to terbium fluorophore-labeled human N-terminal SNAP-tag GnRh receptor expressed in HEK293 cells assessed as residence time by TR-FRET assay; format: cell-based; conditions: filed as antagonist; method in brief: as §2
[17] = target: T3, Gonadotropin-releasing hormone receptor (Homo sapiens); experiment: Inhibition of Tag-lite green-labeled agonist binding to terbium fluorophore-labeled human N-terminal SNAP-tag GnRh receptor expressed in HEK293 cells assessed as association rate constant by TR-FRET assay; format: cell-based; conditions: filed as antagonist; method in brief: as §2
[18] = target: T1, Gonadotropin-releasing hormone receptor; experiment: Inhibition of Tag-lite green-labeled agonist binding to terbium fluorophore-labeled human N-terminal SNAP-tag GnRh receptor expressed in HEK293 cells assessed as equilibrium dissociation constant by TR-FRET assay; format: cell-based
[19] = target: T1, Gonadotropin-releasing hormone receptor; experiment: Inhibition of Tag-lite green-labeled agonist binding to terbium fluorophore-labeled human N-terminal SNAP-tag GnRh receptor expressed in HEK293 cells assessed as dissociation constant by TR-FRET assay; format: cell-based

- pIC50 [1]: 7.00
- pIC50 ([2]; cho-k1): 7.57
- half-life [3]: 8.1 h
- CLint scaled at 1 µM [4]: 2 L/h/kg
- clearance [5]: 1.4 L/h/kg
- pIC50 [6]: 6.76
SMILES: CC1N(S(=O)(=O)c2ccc(F)cc2)c2ccc(C(=O)NCc3ccccc3Cl)cc2C12CCNCC2 (stereo in doubt)

- pIC50 [1]: 7.22
- pIC50 [2]: 7.40
- half-life [3]: 2.1 h
- CLint scaled at 1 µM [4]: 0.25 L/h/kg
- clearance [5]: 1.8 L/h/kg
- bioavailability [7]: 27%
SMILES: O=C(NCc1ncccc1Cl)c1ccc2c(c1)C1(CCS(=O)(=O)CC1)C(C1CC1)N2S(=O)(=O)c1ccc(F)cc1 (stereo in doubt)

- pIC50 ([1]; cho-k1): 7.00
- pIC50 [2]: 7.57
- solubility at 24 h [9]: 0.271 mg/mL (≈ 513 µM)
- chromatographic logD [10]: 2.8
- bioavailability [7]: < 2%
- pIC50 ([6]; cho-k1): 6.76
SMILES: CC1N(S(=O)(=O)c2ccc(F)cc2)c2ccc(C(=O)NCc3ccccc3Cl)cc2C12CCNCC2 (stereo in doubt; 3a)
- Activity [8]: 74%
- pIC50 [11]: 5.96

- pIC50 [1]: 7.22
- pIC50 ([2]; cho-k1): 7.40
- chromatographic logD [10]: 3
SMILES: O=C(NCc1ncccc1Cl)c1ccc2c(c1)C1(CCS(=O)(=O)CC1)C(C1CC1)N2S(=O)(=O)c1ccc(F)cc1 (stereo in doubt; 4a) [listing 1 of 2 here]
- ED50 [12]: 5.5 mg/kg

- pIC50 [1]: 7.39
- pIC50 [2]: 7.54
- pIC50 [13]: 7.47
- half-life [3]: 0.82 h
- CLH ([4]; 1.5 h, 1 µM): 2.8 L/h/kg
- CL ([5]; 0.5 mg/kg): 4.7 L/h/kg
- pIC50 [6]: 7.00
SMILES: COc1ccc(S(=O)(=O)N2c3ccc(C(=O)NCc4ccccc4Cl)cc3C3(CCN(C(C)=O)CC3)C2C)cc1 (stereo in doubt; form 2)

The next lines start with the molecule.

SMILES: O=C(NCc1ncccc1Cl)c1ccc2c(c1)C1(CCS(=O)(=O)CC1)C(C1CC1)N2S(=O)(=O)c1ccc(F)cc1 (stereo in doubt; 4a) [listing 2 of 2 here]
- Activity [12]: Dose-dependent effect

SMILES: CC(=O)N[C@H](Cc1ccc2ccccc2c1)C(=O)N[C@H](Cc1ccc(Cl)cc1)C(=O)N[C@H](Cc1cccnc1)C(=O)N[C@@H](CO)C(=O)N[C@@H](Cc1ccc(O)cc1)C(=O)N[C@H](CCCNC(N)=O)C(=O)N[C@@H](CC(C)C)C(=O)N[C@@H](CCCNC(=N)N)C(=O)N1CCC[C@H]1C(=O)N[C@H](C)C(N)=O [CETRORELIX] (Ac-[d2Nal][dPhe(4-Cl)][d3Pal]SY[dCit]LRP[dA]-NH2)
- K [14]: 1 10^-5/s
- Activity [15]: Active
- TIME [16]: 0.583 h
- K [17]: 3.57 10^6/M/s
- pKd [18]: 9.87
- pKd [19]: 11.77

SMILES: COc1cccc(-c2c(C)n(Cc3c(F)cccc3C(F)(F)F)c(=O)n(C[C@H](NCCCC(=O)O)c3ccccc3)c2=O)c1F [ELAGOLIX SODIUM]
- K [14]: 3.3 10^-4/s
- TIME [16]: 1.27 h
- K [17]: 2.06 10^5/M/s
- pKd [18]: 8.92
- pKd [19]: 8.49

— ChEMBL document CHEMBL4673248, “Discovery and Characterization of BAY 1214784, an Orally Available Spiroindoline Derivative Acting as a Potent and Selective Antagonist of the Human Gonadotropin-Releasing Hormone Receptor as Proven in a First-In-Human Study in Postmenopausal Women” (J Med Chem, 2020)
